Columns and labels:
Format in all cases: cell-based
[1] = biological target: T1, Somatostatin receptor type 2 (Homo sapiens, UniProt P30874); test: Relative effective concentration against human somatostatin receptor type 2 expressed in CHO cells; (n=3)
In short: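 Dual-tracer internalization in CHO cells stably expressing N-terminally tagged hsst2 (90000–120000 cells/well, plated the day before). Acid wash at pH 5 removed surface-bound activity; nonspecific uptake was taken with 5 µM TOC; triplicates. EC50 is expressed relative to [125I]TOC.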

[2] = biological target: Somatostatin receptor type 1 (Homo sapiens, UniProt P30872); test: In vitro inhibition of [125I][Leu8,D-Trp22,Tyr25] somatostatin 28 binding to human somatostatin receptor type 1 expressed in CHO-K1 cells; (n=3); settings: cho-k1
[3] = biological target: Somatostatin receptor type 5 (Homo sapiens, UniProt P35346); test: In vitro inhibition of [125I][Leu8,D-Trp22,Tyr25] somatostatin 28 binding to human somatostatin receptor type 5 expressed in CHO-K1 cells; (n=3)
[4] = biological target: Somatostatin receptor type 3 (Homo sapiens, UniProt P32745); test: In vitro inhibition of [125I][Leu8,D-Trp22,Tyr25] somatostatin 28 binding to human somatostatin receptor type 3 expressed in CCL39 cells; (n=3); settings: ccl39
[5] = biological target: Somatostatin receptor type 4 (Homo sapiens, UniProt P31391); test: In vitro inhibition of [125I][Leu8,D-Trp22,Tyr25] somatostatin 28 binding to human somatostatin receptor type 4 expressed in CCL39 cells; (n=3)
In short: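 Membrane pellets from CCL39 cells stably expressing hsst4 were sectioned onto slides for receptor autoradiography. Full displacement of the universal somatostatin radioligand used unlabeled peptide at 0.1–1000 nM, with somatostatin 28 run in parallel at the same concentrations. Values are mean ± SD.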

[6] = biological target: T1, Somatostatin receptor type 2; test: In vitro inhibition of [125I][Leu8,D-Trp22,Tyr25] somatostatin 28 binding to human somatostatin receptor type 2 expressed in CCL39 cells; (n=3)

T1 sequence (P30874 whole entry): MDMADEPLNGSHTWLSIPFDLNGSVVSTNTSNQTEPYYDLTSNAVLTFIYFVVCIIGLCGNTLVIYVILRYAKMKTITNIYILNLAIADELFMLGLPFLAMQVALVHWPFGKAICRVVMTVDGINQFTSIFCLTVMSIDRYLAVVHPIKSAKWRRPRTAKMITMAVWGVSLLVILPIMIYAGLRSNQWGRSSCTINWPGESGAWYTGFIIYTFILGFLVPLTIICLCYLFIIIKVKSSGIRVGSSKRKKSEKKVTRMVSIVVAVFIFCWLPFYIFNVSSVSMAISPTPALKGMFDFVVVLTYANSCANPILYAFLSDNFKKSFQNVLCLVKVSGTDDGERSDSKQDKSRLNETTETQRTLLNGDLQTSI
Sequence of Somatostatin receptor type 4 (P31391 whole entry): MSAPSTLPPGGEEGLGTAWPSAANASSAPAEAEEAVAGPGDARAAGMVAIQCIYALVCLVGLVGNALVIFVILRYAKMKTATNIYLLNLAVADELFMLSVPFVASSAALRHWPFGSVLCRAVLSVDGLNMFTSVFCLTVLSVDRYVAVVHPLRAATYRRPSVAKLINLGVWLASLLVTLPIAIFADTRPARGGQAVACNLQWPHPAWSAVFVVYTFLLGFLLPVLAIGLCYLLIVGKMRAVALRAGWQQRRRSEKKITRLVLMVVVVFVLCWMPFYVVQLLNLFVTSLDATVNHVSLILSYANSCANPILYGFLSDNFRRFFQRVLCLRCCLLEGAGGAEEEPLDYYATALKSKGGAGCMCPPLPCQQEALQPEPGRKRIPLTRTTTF
Sequence of Somatostatin receptor type 1 (P30872 whole entry): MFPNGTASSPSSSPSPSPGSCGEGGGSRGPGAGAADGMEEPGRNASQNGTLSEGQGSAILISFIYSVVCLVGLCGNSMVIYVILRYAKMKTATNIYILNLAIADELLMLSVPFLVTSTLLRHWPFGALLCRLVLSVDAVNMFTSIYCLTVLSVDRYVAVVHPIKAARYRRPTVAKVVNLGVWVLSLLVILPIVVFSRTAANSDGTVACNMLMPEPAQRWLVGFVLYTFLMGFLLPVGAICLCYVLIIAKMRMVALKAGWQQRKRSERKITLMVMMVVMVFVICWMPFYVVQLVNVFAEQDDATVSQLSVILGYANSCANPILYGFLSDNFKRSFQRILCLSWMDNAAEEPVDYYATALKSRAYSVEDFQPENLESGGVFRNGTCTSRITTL
Sequence of Somatostatin receptor type 3 (P32745 whole entry): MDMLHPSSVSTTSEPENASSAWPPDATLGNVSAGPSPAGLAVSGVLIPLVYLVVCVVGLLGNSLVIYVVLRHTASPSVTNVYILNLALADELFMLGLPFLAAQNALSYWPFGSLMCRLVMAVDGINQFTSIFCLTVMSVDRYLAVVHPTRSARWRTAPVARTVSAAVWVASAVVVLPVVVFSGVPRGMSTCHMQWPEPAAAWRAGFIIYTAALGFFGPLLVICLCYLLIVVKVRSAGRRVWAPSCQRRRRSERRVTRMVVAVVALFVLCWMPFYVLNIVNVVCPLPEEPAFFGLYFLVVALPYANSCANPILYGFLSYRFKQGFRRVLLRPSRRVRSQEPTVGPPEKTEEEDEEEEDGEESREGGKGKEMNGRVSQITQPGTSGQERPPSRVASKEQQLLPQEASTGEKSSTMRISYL
Sequence of Somatostatin receptor type 5 (P35346 whole entry): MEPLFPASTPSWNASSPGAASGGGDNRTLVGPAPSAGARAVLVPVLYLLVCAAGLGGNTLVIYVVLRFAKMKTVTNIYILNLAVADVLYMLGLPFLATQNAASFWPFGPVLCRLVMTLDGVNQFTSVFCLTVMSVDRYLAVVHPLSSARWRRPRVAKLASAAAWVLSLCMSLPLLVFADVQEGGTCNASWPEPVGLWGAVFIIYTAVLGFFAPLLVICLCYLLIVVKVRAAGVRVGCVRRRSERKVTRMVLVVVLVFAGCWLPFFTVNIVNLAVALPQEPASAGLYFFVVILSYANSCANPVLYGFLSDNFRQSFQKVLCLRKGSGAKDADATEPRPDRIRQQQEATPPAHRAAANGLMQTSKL

EC50 ([1]; cho) [nM]	SMILES	further results
1.12	C[C@@H](O)[C@H](CO)NC(=O)[C@@H]1CSSC[C@H](NC(=O)[C@@H](Cc2ccccc2)NC[C@]2(O)OC[C@H](O)[C@@H](O[C@@H]3O[C@@H](CO)[C@@H](O)[C@H](O)[C@@H]3O)[C@@H]2O)C(=O)N[C@@H](Cc2ccc(O)c([123I])c2)C(=O)N[C@H](Cc2c[nH]c3ccccc23)C(=O)N[C@@H](CCCCN)C(=O)N[C@@H]([C@@H](C)O)C(=O)N1	
	C[C@@H](O)[C@H](NC(=O)[C@@H]1CSSC[C@H](NC(=O)[C@H](N)Cc2ccccc2)C(=O)N[C@@H](Cc2ccc(O)c([123I])c2)C(=O)N[C@H](Cc2c[nH]c3ccccc23)C(=O)N[C@@H](CCCCN)C(=O)N[C@@H]([C@@H](C)O)C(=O)N1)C(=O)O	EC50 [1]: 1.7 nM
1.01	C[C@@H](O)[C@H](CO)NC(=O)[C@@H]1CSSC[C@H](NC(=O)[C@@H](Cc2ccccc2)NC[C@]2(O)OC[C@H](O)[C@@H](O[C@@H]3O[C@@H](CO)[C@@H](O[C@@H]4O[C@@H](CO)[C@@H](O)[C@H](O)[C@@H]4O)[C@H](O)[C@@H]3O)[C@@H]2O)C(=O)N[C@@H](Cc2ccc(O)c([123I])c2)C(=O)N[C@H](Cc2c[nH]c3ccccc23)C(=O)N[C@@H](CCCCN)C(=O)N[C@@H]([C@@H](C)O)C(=O)N1	
1.81	C[C@@H](O)[C@H](NC(=O)[C@@H]1CSSC[C@H](NC(=O)[C@@H](Cc2ccccc2)NC[C@]2(O)OC[C@H](O)[C@@H](O[C@@H]3O[C@@H](CO)[C@@H](O[C@@H]4O[C@@H](CO)[C@@H](O)[C@H](O)[C@@H]4O)[C@H](O)[C@@H]3O)[C@@H]2O)C(=O)N[C@@H](Cc2ccc(O)c([123I])c2)C(=O)N[C@H](Cc2c[nH]c3ccccc23)C(=O)N[C@@H](CCCCN)C(=O)N[C@@H]([C@@H](C)O)C(=O)N1)C(=O)O	
1	C[C@@H](O)[C@H](CO)NC(=O)[C@@H]1CSSC[C@H](NC(=O)[C@H](N)Cc2ccccc2)C(=O)N[C@@H](Cc2ccc(O)c([125I])c2)C(=O)N[C@H](Cc2c[nH]c3ccccc23)C(=O)N[C@@H](CCCCN)C(=O)N[C@@H]([C@@H](C)O)C(=O)N1	
	C[C@@H](O)[C@H](NC(=O)[C@@H]1CSSC[C@H](NC(=O)[C@@H](Cc2ccccc2)NC[C@]2(O)OC[C@H](O)[C@@H](O[C@@H]3O[C@@H](CO)[C@@H](O)[C@H](O)[C@@H]3O)[C@@H]2O)C(=O)N[C@@H](Cc2ccc(O)c(I)c2)C(=O)N[C@H](Cc2c[nH]c3ccccc23)C(=O)N[C@@H](CCCCN)C(=O)N[C@@H]([C@@H](C)O)C(=O)N1)C(=O)O	IC50 [2]: > 10000 nM; IC50 [3]: 210 nM; IC50 [4]: 757 nM; IC50 [5]: 797 nM; IC50 [6]: 0.78 nM
2.13	C[C@@H](O)[C@H](NC(=O)[C@@H]1CSSC[C@H](NC(=O)[C@@H](Cc2ccccc2)NC[C@]2(O)OC[C@H](O)[C@@H](O[C@@H]3O[C@@H](CO)[C@@H](O)[C@H](O)[C@@H]3O)[C@@H]2O)C(=O)N[C@@H](Cc2ccc(O)c([123I])c2)C(=O)N[C@H](Cc2c[nH]c3ccccc23)C(=O)N[C@@H](CCCCN)C(=O)N[C@@H]([C@@H](C)O)C(=O)N1)C(=O)O	
1.43	C[C@@H](O)[C@H](CO)NC(=O)[C@@H]1CSSC[C@H](NC(=O)[C@@H](Cc2ccccc2)NC[C@]2(O)OC[C@H](O)[C@@H](O)[C@@H]2O)C(=O)N[C@@H](Cc2ccc(O)c([123I])c2)C(=O)N[C@H](Cc2c[nH]c3ccccc23)C(=O)N[C@@H](CCCCN)C(=O)N[C@@H]([C@@H](C)O)C(=O)N1	

— ChEMBL document CHEMBL1143592, “N-terminal sugar conjugation and C-terminal Thr-for-Thr(ol) exchange in radioiodinated Tyr3-octreotide: effect on cellular ligand trafficking in vitro and tumor accumulation in vivo” (J Med Chem, 2005)
